This note sets out measurements from ChEMBL document CHEMBL4402518, “Identification of Novel Medulloblastoma Cell-Targeting Peptides for Use in Selective Chemotherapy Drug Delivery” (J Med Chem, 2020).

As a reminder, the IC50 is the concentration needed to halve the response being measured.

Calls of active or inactive are those of the source. No cut-off for these calls is given here. Peptide text beside a SMILES is read from it. * marks the point of attachment. Glutaryl(5-(14-O-Dox)) = COc1cccc2c1C(=O)c1c(O)c3c(c(O)c1C2=O)C[C@@](O)(C(=O)COC(=O)CCCC(=O)*)C[C@@H]3O[C@H]1C[C@H](N)[C@H](O)[C@H](C)O1 Some results are limits rather than exact numbers.

A short description of data set [1]: Drug uptake in human DaOY cells assessed as drug internalization at 0.1 to 1000 uM incubated for 24 hrs using C-terminal FITC-labeled compound by flow cytometry. Format: ADME, cell-based. The procedure, abridged: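 FITC-labelled peptide at differing concentrations for 24 h, then cell-associated green fluorescence intensity measured by flow cytometry. Cells given non-fluorescent peptide served as control; n = 3 independent experiments.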
For orientation: In flow cytometry, cells or beads pass a laser one at a time.

Data set [2] relates to MRC5. The experiment in a line: Cytotoxicity against human MRC5 cells assessed as reduction in cell viability incubated for 72 hrs. The data set is classed as cell-based. Particulars: mrc5, 72 h. The procedure, abridged:
(§1)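 Cells treated at increasing concentrations, with viability read 72 hours post-treatment by alamar blue assay. Data are mean ± S.E.M. from 3 independent experiments.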

The subject of data set [3] is Daoy. The experiment in a line: Binding affinity to human DaOY cell surface measured after 15 mins incubation using C-terminal FITC labeled compound by Live cell confocal microscopy. Format: cell-based.
A short description of data set [4]: Cytotoxicity against human NHA cells assessed as reduction in cell viability incubated for 72 hrs. Format: cell-based. The method, boiled down: as §1
Data set [5] deals with Daoy. Briefly: Cytotoxicity against human DaOY cells assessed as reduction in cell viability incubated for 72 hrs. Format: cell-based. The procedure, abridged: as §1
A short description of data set [6]: Solubility of the compound in water using C-terminal FITC-labeled compound. Particulars: buffer. The data set is classed as physicochemical.
Data set [7] can be described thus: Stability of the compound in water using C-terminal FITC-labeled compound. Format: physicochemical. The following applies: buffer.
Data set [8] in a line: Drug uptake in human DaOY cells assessed as drug internalization at 0.25 to 100 uM incubated for 24 hrs using C-terminal FITC labeled compound by confocal microscopy. Format: ADME, cell-based. The method, boiled down:
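Medulloblastoma cells exposed 24 h to fluorescently labelled peptide at 0.25 μM, 25 μM and 100 μM, then imaged by confocal microscopy. Cell membrane stained red, nucleus blue, peptide green. Untreated cells served as control.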

A short description of data set [9]: Stability in human serum incubated for up to 4 hrs by LC-MS/MS analysis. Format: ADME, cell-free.
Data set [10] is described as follows: Drug uptake in human DaOY cells assessed as secondary lifetime at 0.25 uM measured after 3 hrs by fluorescence live imaging microscopy analysis. Format: ADME, cell-based.
Data set [11] has as its system MRC5. The experiment in a line: Cytotoxicity against human MRC5 cells assessed as reduction in cell viability incubated for 72 hrs by AlamarBlue cell viability assay. Format: cell-based. The following applies: MRC5, 72 h. The procedure, abridged: as §1
Background: Resazurin is reduced to fluorescent resorufin, in cell work by metabolically active cells.

Data set [12] can be described thus: Cytotoxicity against human NHA cells assessed as reduction in cell viability incubated for 72 hrs by AlamarBlue cell viability assay. Format: cell-based. The method, boiled down:
as §1

Data set [13] can be described thus: Selectivity index, ratio of IC50 for human NHA cells to IC50 for human DaOY cells incubated for 72 hrs by AlamarBlue cell viability assay.
Data set [14] is described as follows: Stability in human serum at 250 uM incubated for up to 4 hrs MALDI-TOF analysis. Format: ADME, cell-free.
A short description of data set [15]: Drug uptake in human DaOY cells assessed as drug internalization at 0.25 uM pretreated with actin polymerization inhibitor/macropinocytosis inhibitor, cytochalasin D 1 hr prior to compound addition and measured after 3 hrs by flow cytometry. Format: ADME, cell-based. The method, boiled down:
(§2)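 To probe endocytic routes, cells were first pre-treated with non-toxic concentrations of one of four inhibitors before compound exposure. The inhibitors were genistein (caveolae), cytochalasin D (actin/macropinocytosis), amiloride hydrochloride (caveolae/macropinocytosis) and chlorpromazine hydrochloride (clathrin).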

The test system of data set [16] is Daoy. The experiment in a line: Cytotoxicity against human DaOY cells assessed as reduction in cell viability incubated for 72 hrs by AlamarBlue cell viability assay. The data set is classed as functional, cell-based. The procedure, abridged: as §1
Data set [17] in a line: Stability in mouse serum incubated for up to 4 hrs by LC-MS/MS analysis. The data set is classed as ADME, cell-free.
Data set [18] is described as follows: Ratio of IC50 of compound to IC50 of doxorubicin for cytotoxicity against human MRC5 cells assessed as reduction in cell viability incubated for 72 hrs by AlamarBlue cell viability assay. Format: cell-based. The following applies: read-out: Ratio IC50.
Data set [19] is described as follows: Drug uptake in human DaOY cells assessed as primary life time at 0.25 uM measured after 3 hrs by fluorescence live imaging microscopy analysis. The data set is classed as ADME, cell-based.
A short description of data set [20]: Ratio of IC50 of compound to IC50 of doxorubicin for cytotoxicity against human NHA cells assessed as reduction in cell viability incubated for 72 hrs by AlamarBlue cell viability assay. Format: cell-based. The following applies: read-out: Ratio IC50.
Data set [21] can be described thus: Stability in mouse serum at 250 uM incubated for up to 4 hrs MALDI-TOF analysis. Format: ADME, cell-free.
The nature of data set [22]: Selectivity index, ratio of IC50 for human MRC5 cells to IC50 for human DaOY cells incubated for 72 hrs by AlamarBlue cell viability assay.
Data set [23] can be described thus: Drug uptake in human DaOY cells assessed as drug internalization at 0.25 uM measured after 15 to 60 mins by confocal microscopy. The data set is classed as ADME, cell-based.
Data set [24] in a line: Drug uptake in human DaOY cells assessed as drug internalization at 0.25 uM measured after 3 hrs by flow cytometry. Format: ADME, cell-based.
The nature of data set [25]: Drug uptake in human DaOY cells assessed as drug localization by measuring punctuate pattern of expression throughout cell cytoplasm, perinuclear and nuclear region at 0.25 uM measured after 15 to 30 mins by confocal microscopy. The data set is classed as ADME, cell-based.
Data set [26] in a line: Drug uptake in human DaOY cells assessed as drug localization in nucleus at 0.25 uM pretreated with actin polymerization inhibitor/macropinocytosis inhibitor, cytochalasin D 1 hr prior to compound addition and measured after 3 hrs by fluorescence live imaging microscopy analysis. Format: ADME, cell-based.
A short description of data set [27]: Drug uptake in human DaOY cells assessed as drug internalization at 0.25 uM pretreated with clathrin-mediated endocytosis inhibitor, chlorpromazine hydrochloride 1 hr prior to compound addition and measured after 3 hrs by flow cytometry. Format: ADME, cell-based. The method, boiled down: as §2
The nature of data set [28]: Drug uptake in human DaOY cells assessed as drug internalization at 0.25 uM pretreated with caveloae-uptake inhibitor, genistein 1 hr prior to compound addition and measured after 3 hrs by flow cytometry. The data set is classed as ADME, cell-based. The procedure, abridged:
as §2

A short description of data set [29]: Drug uptake in human DaOY cells assessed as drug internalization at 0.25 uM pretreated with caveloae/macropinocytosis inhibitor, amiloride hydrochloride 1 hr prior to compound addition and measured after 3 hrs by flow cytometry. The data set is classed as ADME, cell-based. The method, boiled down: as §2
The nature of data set [30]: Drug uptake in human DaOY cells assessed as drug localization in cytoplasm at 0.25 uM pretreated with actin polymerization inhibitor/macropinocytosis inhibitor, cytochalasin D 1 hr prior to compound addition and measured after 3 hrs by fluorescence live imaging microscopy analysis. Format: ADME, cell-based.
Data set [31] can be described thus: Drug uptake in human DaOY cells assessed as drug localization in nucleus at 0.25 uM measured after 3 hrs by […]. The data set is classed as ADME, cell-based.
Data set [32] in a line: Drug uptake in human DaOY cells assessed as drug localization in perinuclear and nuclear regions of cell at 0.25 uM measured after 15 to 30 mins by confocal microscopy. The data set is classed as ADME, cell-based.

As to H-FSRPAFL-OH, the Drug uptake result in data set [1] and in data set [8] was “Active” throughout. Also, the Activity entry (in the data set with MRC5 [2]; in data set [4]; in the data set on Daoy [5]) was “Non-Toxic” each time. In the data set with Daoy [3], the result was Active. In data set [6], the solubility entry was “Soluble”. Further, the Stability result in [7] is listed as “Stable”.
Regarding `COc1cccc2c1C(=O)c1c(O)c3c(c(O)c1C2=O)C[C@@](O)(C(=O)COC(=O)CCCC(=O)N[C@@H](Cc1ccccc1)C(=O)N[C@@H](CO)C(=O)N[C@@H](CCCNC(=N)N)C(=O)N1CCC[C@H]1C(=O)N[C@@H](C)C(=O)N[C@@H](Cc1ccccc1)C(=O)N[C@@H](CC(C)C)C(=O)O)C[C@@H]3O[C@H]1C[C@H](N)[C@H](O)[C@H](C)O1` ({Glutaryl(5-(14-O-Dox))}-FSRPAFL-OH), the Stability entry in data set [9], in data set [14], in data set [17] and in [21] was “Stable” in each case. Further, the Time in data set [10] is on record as 1.3 nanoseconds; in [19] it was 4.3 nanoseconds. Also, the concentration for half-maximal inhibition (IC50) with MRC5 [11] was determined as 10800 nM; in [12], 842 nM; with Daoy [16], 25 nM. Also, the “Ratio IC50” value in data set [13] is recorded as 33.7; in data set [22], 430.2. The Drug uptake entry in [15] was “Not Active”; in data set [23], “Active”; in data set [24], “Active”; in data set [25], “Active”. Further, the values for the selectivity ratio at 72 h in data set [18] and in [20] were more than 72 and more than 7.4, respectively.
For `COc1cccc2c1C(=O)c1c(O)c3c(c(O)c1C2=O)C[C@@](O)(C(=O)COC(=O)CCCC(=O)N[C@H](C(=O)NCC(=O)NCC(=O)N[C@@H](CC(C)C)C(=O)N[C@@H](CO)C(=O)N[C@@H](Cc1c[nH]cn1)C(=O)N[C@@H](CCCNC(=N)N)C(=O)O)C(C)C)C[C@@H]3O[C@H]1C[C@H](N)[C@H](O)[C@H](C)O1` ({Glutaryl(5-(14-O-Dox))}-VGGLSHR-OH), the concentration for half-maximal inhibition (IC50) in the data set with Daoy [16] worked out at 130 nM.
Regarding `COc1cccc2c1C(=O)c1c(O)c3c(c(O)c1C2=O)C[C@@](O)(C(=O)CO)C[C@@H]3O[C@H]1C[C@H](N)[C@H](O)[C@H](C)O1` [DOXORUBICIN], the Time in data set [10] is reported as 1.3 nanoseconds; in data set [19] it was 4.3 nanoseconds. Also, the IC50 with MRC5 [11] worked out at 148 nM; in data set [12], 113 nM; in the data set with Daoy [16], 8.8 nM. For the same compound, the Drug uptake result in data set [26], in data set [27], in data set [28], in data set [15], in [29] and in [30] was “Active” throughout. Further, the Drug uptake result in [23], in data set [31] and in data set [32] was “Active” in each case. Also, the “Ratio IC50” value is given as 12.8 in [13] and 16.8 in [22].
